Test results reported in ChEMBL document CHEMBL1127687, “Benzoxazolamines and benzothiazolamines: potent, enantioselective inhibitors of leukotriene biosynthesis with a novel mechanism of action” (J Med Chem, 1994).

Species: Homo sapiens
Assay: Inhibitory activity of Ca-ionophore-A23187-induced Leukotriene B4 (LTB4) release in human polymorphonuclear leukocytes
Type: functional
Details: not given
Procedure, shortened: (§1)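 Human PMNs isolated from heparinized blood of healthy, medication-free donors (dextran sedimentation, Ficoll–Paque). DMSO stocks diluted into Ca/Mg-free Dulbecco's PBS. Cells (2.5 × 10^6/mL, PBS with Ca2+/Mg2+) preincubated with compound 15 min at 28 °C with shaking, then stimulated 10 min with A23187 (2.5 μM final). Stopped with EGTA (10 mM final), centrifuged, supernatant LTB4 measured by RIA.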
Compound CN1CCN(CC(Nc2nc3cc(Cl)ccc3o2)c2ccccc2)CC1 (configuration not stated) has an Inhibition of 21%. With Fc1ccc(CC(Nc2nc3cc(Cl)ccc3o2)c2ccccn2)cc1 (stereo in doubt; 59c) the IC50 was 0.32 µM. For c1ccc(C(CC2CCCCC2)Nc2nc3ccccc3o2)cc1 (stereo in doubt; 26b), the IC50 was 0.006 µM. c1ccc(C(CC2CCCCC2)Nc2nc3ccccc3o2)cc1 (stereo in doubt; 26a) showed an IC50 of 0.008 µM. Fc1ccc(CC(Nc2nc3cc(Cl)ccc3o2)c2ccccn2)cc1 (stereo in doubt; 59a) was tested, and the IC50 was 0.02 µM. c1ccc(C(CC2CCCCC2)Nc2nc3ccccc3o2)cc1 (stereo in doubt; 26c) gave an IC50 of 0.34 µM.

Same assay, conditions: Homo sapiens
Compound CCOC(=O)C(Cc1ccccc1)Nc1nc2ccc(C(C)C)cc2o1 (configuration not stated) has an IC50 of 0.22 µM. CCOC(=O)[C@H](Cc1ccccc1)Nc1nc2ccccc2s1 was tested, and the IC50 was 0.23 µM. For Fc1ccc(CC(Nc2nc3cc(F)c(F)cc3o2)c2ccccn2)cc1 (configuration not stated), the IC50 was 0.03 µM. With Fc1ccc(CC(Nc2nc3cc(F)ccc3o2)c2ccccn2)cc1 (configuration not stated) the IC50 was 0.021 µM. With CCOCC(Cc1ccc(F)cc1)Nc1nc2cc(C(C)C)ccc2o1 (configuration not stated) the IC50 was 0.041 µM. CC(C)c1ccc2oc(NC(CN3CCOCC3)c3ccccc3)nc2c1 (configuration not stated) showed an IC50 of 0.052 µM. With CC(C)c1ccc2oc(NC(Cc3cccc(Cl)c3)c3ccccn3)nc2c1 (configuration not stated) the IC50 was 0.005 µM. Compound COc1ccc(CC(Nc2nc3cc([N+](=O)[O-])ccc3o2)c2ccccn2)cc1 (configuration not stated) has an IC50 of 0.014 µM. CCOC(=O)C(Cc1ccc(F)cc1)Nc1nc2ccccc2s1 (configuration not stated) showed an IC50 of 0.33 µM. CCCCc1ccc2nc(NC(Cc3ccc(Cl)cc3)C(=O)OCC)sc2c1 (configuration not stated) gave an IC50 of 0.18 µM. With COc1ccc(C(CC2CCCCC2)Nc2nc3ccccc3o2)cc1 (configuration not stated) the IC50 was 0.55 µM. Cc1cccc(C(CC2CCCCC2)Nc2nc3ccccc3o2)c1 (configuration not stated) showed an IC50 of 0.3 µM. Work on CC(=O)C(Cc1ccccc1)Nc1nc2ccc(C(C)C)cc2o1 (configuration not stated) yielded an IC50 of 0.35 µM. For Cc1ccc2oc(N[C@H](CC3CCCCC3)c3ccccn3)nc2c1, the IC50 was 0.04 µM. CCCOCC(Cc1ccc(F)cc1)Nc1nc2cc(C(C)C)ccc2o1 (configuration not stated) showed an IC50 of 0.17 µM. For Cc1noc(C(Cc2ccc(F)cc2)Nc2nc3cc(C(C)C)ccc3o2)n1 (configuration not stated), the IC50 was 0.44 µM. For Cc1nc(CC(Nc2nc3cc(C(C)C)ccc3o2)c2ccccn2)cs1 (configuration not stated), the IC50 was 0.029 µM. Compound CSCC(Cc1ccccc1)Nc1nc2cc(C(C)C)ccc2o1 (configuration not stated) has an IC50 of 0.013 µM. In the case of Cc1ccc2oc(N[C@@H](CC3CCCCC3)c3ccccn3)nc2c1 [ONTAZOLAST], the IC50 is reported as 0.001 µM. c1ccc(CC(Nc2nc3ccccc3o2)c2ccccc2)cc1 (configuration not stated) showed an IC50 of 0.051 µM. CCOC(=O)C(Cc1ccc(Cl)cc1)Nc1nc2ccc(C(C)C)cc2s1 (configuration not stated) gave an IC50 of 0.33 µM. With CS(=O)(=O)Nc1ccc2oc(NC(CC3CCCCC3)c3ccccc3)nc2c1 (configuration not stated) the IC50 was 0.16 µM. With CCOC(=O)C(CCc1ccccc1)Nc1nc2ccccc2s1 (configuration not stated) the IC50 was 0.52 µM. For CCOC(=O)C(Cc1ccc(Cl)cc1)Nc1nc2ccccc2s1 (configuration not stated), the IC50 was 0.2 µM. Cc1ccc2oc(NC(CC3CCCCC3)c3cccnc3)nc2c1 (configuration not stated) was tested, and the IC50 was 0.02 µM. Compound CCOC(=O)C(Cc1ccccc1)N(C)c1nc2ccccc2s1 (configuration not stated) has an IC50 of 1 µM. COC(=O)[C@H](CC1CCCCC1)Nc1nc2ccccc2o1 showed an IC50 of 0.005 µM. In the case of COc1ccc2oc(NC(Cc3ccc(F)cc3)c3ccccn3)nc2c1 (configuration not stated), the IC50 is reported as 0.011 µM. O=C(O)c1ccc2oc(NC(CC3CCCCC3)c3ccccc3)nc2c1 (configuration not stated) gave an IC50 of 0.15 µM. Compound Clc1ccc2oc(NC(Cc3ccccc3)c3ccccc3)nc2c1 (configuration not stated) has an IC50 of 0.023 µM. For CC(C)c1ccc2oc(N[C@@H](CN3CCCCC3)c3ccccc3)nc2c1, the IC50 was 0.1 µM. CC(=O)Nc1ccc2oc(NC(CC3CCCCC3)c3ccccc3)nc2c1 (configuration not stated) gave an IC50 of 0.078 µM. Compound CCOC(=O)C(Cc1ccc(Cl)cc1)Nc1nc2ccc(OC)cc2s1 (configuration not stated) has an IC50 of 0.23 µM. For COCC(Cc1ccc(F)cc1)Nc1nc2cc(C(C)C)ccc2o1 (configuration not stated), the IC50 was 0.017 µM. CC(C)c1ccc2oc(NC(Cc3ccc(Cl)cc3)c3ccccn3)nc2c1 (configuration not stated) was tested, and the IC50 was 0.029 µM. For CCOC(=O)[C@@H](Cc1ccccc1)Nc1nc2ccccc2o1, the IC50 was 1.5 µM. In the case of CCOC(=O)c1ccc2oc(NC(Cc3ccc(F)cc3)c3ccccn3)nc2c1 (configuration not stated), the IC50 is reported as 0.027 µM. Cc1ccc2oc(NC(CC3CCCCC3)c3ccccn3)nc2c1 (configuration not stated) was tested, and the IC50 was 0.004 µM. Compound Clc1ccc2oc(NC(CN3CCSCC3)c3ccccc3)nc2c1 (configuration not stated) has an IC50 of 0.048 µM. For CCOC(=O)C(Cc1ccccc1)Nc1nc2ccccc2s1 (configuration not stated), the IC50 was 0.36 µM. In the case of CC(C)c1ccc2oc(NC(CC3CCCCC3)c3ccccc3)nc2c1 (configuration not stated), the IC50 is reported as 0.006 µM. Clc1ccccc1C(CC1CCCCC1)Nc1nc2ccccc2o1 (configuration not stated) was tested, and the IC50 was 0.08 µM. Work on CC(C)c1ccc2oc(N[C@H](CN3CCCCC3)c3ccccc3)nc2c1 yielded an IC50 of 1.2 µM. CNC(=O)C(CC1CCCCC1)Nc1nc2cc(C)ccc2o1 (configuration not stated) gave an IC50 of 0.072 µM. Work on Fc1ccc(CC(Nc2nc3cc(C(F)(F)F)ccc3o2)c2ccccn2)cc1 (configuration not stated) yielded an IC50 of 0.008 µM. With CN(C)S(=O)(=O)c1ccc2oc(NC(Cc3ccc(F)cc3)c3ccccn3)nc2c1 (configuration not stated) the IC50 was 0.05 µM. For CCOC(=O)C(Cc1ccccc1)Nc1nc2cc(C(C)C)ccc2o1 (configuration not stated), the IC50 was 0.0005 µM. c1ccc(CC(Nc2nc3ccccc3s2)c2ccccc2)cc1 (configuration not stated) was tested, and the IC50 was 0.17 µM. CCOC(=O)C(Cc1ccccc1)Nc1nc2ccc(CC)cc2s1 (configuration not stated) gave an IC50 of 0.24 µM. CCOC(=O)C(Cc1ccc(Br)cc1)Nc1nc2ccccc2s1 (configuration not stated) gave an IC50 of 0.15 µM. Work on COc1ccc2oc(NC(Cc3ccccc3)c3ccccc3)nc2c1 (configuration not stated) yielded an IC50 of 0.009 µM. CC(C)c1ccc2oc(NC(Cc3ccc(F)cc3)c3ccccn3)nc2c1 (configuration not stated) gave an IC50 of 0.012 µM. For N#Cc1ccc2oc(NC(CC3CCCCC3)c3ccccc3)nc2c1 (configuration not stated), the IC50 was 0.015 µM. CCOC(=O)C(Cc1csc(C)n1)Nc1nc2cc(C(C)C)ccc2o1 (configuration not stated) was tested, and the IC50 was 0.016 µM. For CCOC(=O)[C@H](Cc1ccccc1)Nc1nc2ccccc2o1, the IC50 was 0.15 µM. CN(C)C(=O)c1ccc2oc(NC(CC3CCCCC3)c3ccccc3)nc2c1 (configuration not stated) was tested, and the IC50 was 0.17 µM. O=[N+]([O-])c1ccc2oc(NC(Cc3ccc(F)cc3)c3ccccn3)nc2c1 (configuration not stated) was tested, and the IC50 was 0.016 µM. COC(=O)[C@@H](CC1CCCCC1)Nc1nc2ccccc2o1 was tested, and the IC50 was 0.1 µM. CCOC(=O)c1ccc2oc(NC(CC3CCCCC3)c3ccccc3)nc2c1 (configuration not stated) gave an IC50 of 0.045 µM. With Fc1ccc(C(CC2CCCCC2)Nc2nc3ccccc3o2)cc1 (configuration not stated) the IC50 was 0.17 µM. CCOC(=O)C(Cc1ccccc1)Nc1nc2cc(CC)ccc2s1 (configuration not stated) gave an IC50 of 0.012 µM. Cc1ccc2oc(NC(CC3CCCCC3)c3ccncc3)nc2c1 (configuration not stated) was tested, and the IC50 was 0.19 µM.

Species: Homo sapiens
Assay: Inhibitory activity of Ca-ionophore-A23187-induced Leukotriene B4 (LTB4) release in human polymorphonuclear leukocytes at the dose of 3 micro M concentration
Type: functional
Details: not given
Procedure, shortened: as §1
CCOC(=O)C(Cc1ccccc1)Cc1nc2ccccc2s1 (configuration not stated) gave an Inhibition of 56%. Compound O=[N+]([O-])c1ccc2oc(NC(Cc3ccc(O)cc3)c3ccccn3)nc2c1 (configuration not stated) has an Inhibition of 27%. In the case of O=C(O)C(Cc1ccccc1)Nc1nc2ccccc2s1 (configuration not stated), the Inhibition is reported as -19%. CCOC(=O)C(Nc1nc2ccccc2s1)c1ccccc1 (configuration not stated) showed an Inhibition of 61%. For NC(=O)c1ccc2oc(NC(CC3CCCCC3)c3ccccc3)nc2c1 (configuration not stated), the Inhibition was 35%. O=S1(=O)CCN(CC(Nc2nc3cc(Cl)ccc3o2)c2ccccc2)CC1 (configuration not stated) gave an Inhibition of 46%.

Same assay, conditions: in the assay text read “0.3 micro M” for “3 micro M”
OCc1ccc2oc(NC(CC3CCCCC3)c3ccccc3)nc2c1 (configuration not stated) showed an Inhibition of 41%.

Species: Homo sapiens
Assay: Inhibitory activity of Ca-ionophore-A23187-induced Leukotriene B4 (LTB4) release in human polymorphonuclear leukocytes at the dose of 1 micro M concentration
Type: functional
Details: not given
Procedure, shortened: as §1
CCOC(=O)C(Cc1c[nH]cn1)Nc1nc2cc(C(C)C)ccc2o1 (configuration not stated) showed an Inhibition of 26%. CCOC(=O)C(Cc1cncn1CC)Nc1nc2cc(C(C)C)ccc2o1 (configuration not stated) showed an Inhibition of 59%.
